Only some compounds are listed: those with a hit (about 1.9% of all), similar ones and a draw of the others.
NS3 helicase inh – inhibitors of Hepatitis C virus NS3 helicase | NS3 helicase DNA unwinding, Cy5 molecular beacon fluorescence | inhibition, % at 10.9 µM | 0.56% of 290,000 active | AID 1800;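 active = inhibition above the mean of all tested compounds plus 3 SD, set per campaign, cut at about 35% in these data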;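 also: 0% = DMSO wells and 100% = thioflavine S control wells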
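System: Hepatitis C virus NS3 helicase domain fragment enzyme | Reagent: Annealed dual-labelled DNA beacon duplex, ATP-started | Compound dosing: 10.9 µM single point, 0.8% DMSO | Incubation: 1 h reaction at 25 °C, ATP-initiated | Technique: Cy5 fluorescence | Evaluation: Percent inhibition from t60/t0 fluorescence ratio | Benchmarks: Low DMSO, high thioflavine S at 110 µM | Replication: Singlicate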
ZTA DNA inh – counter-screen for EBNA-1 inhibitors: inhibitors of Epstein-Barr virus ZTA; ZTA-DNA binding, fluorescence polarization; inhibition, % at 11 µM; AID 2234; 0.15% of 320,000 active; in the data active = inhibition above about 33%
Target sequence (P03206 whole entry, looked up): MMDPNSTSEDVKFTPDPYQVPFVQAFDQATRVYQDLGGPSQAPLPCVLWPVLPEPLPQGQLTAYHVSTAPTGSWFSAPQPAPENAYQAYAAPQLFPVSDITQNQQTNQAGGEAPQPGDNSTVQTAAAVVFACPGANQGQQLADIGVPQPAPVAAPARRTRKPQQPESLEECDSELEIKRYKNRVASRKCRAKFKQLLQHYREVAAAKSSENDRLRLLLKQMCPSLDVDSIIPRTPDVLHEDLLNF
PP1 inh – counter-screen for PP5 inhibitors: inhibitors of human PP1-alpha; P62136; purified PP1alpha, OMFP fluorescence; inhibition, % at 6.7 µM; 0.9% of 320,000 active; AID 2235;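 active = inhibition above the mean inhibition of all tested compounds plus 3 SD, computed separately for each screening campaign, cut at about 15% in these data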
EBNA-1 inhibitor – blocks EBNA-1 binding to DNA | inhibition, % at 14.8 µM | EBNA-1 DNA binding, fluorescence polarization | AID 1950 | 0.34% of 300,000 active; in the data active = inhibition above about 28%
HCV core dimer – HCV core protein dimerization inhibition; TR-FRET GST/Flag-core106 dimerization, 1536-well; inhibition, % at 5 µM; 0.33% of 300,000 active; AID 1899;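 active = inhibition above the mean of all tested compounds plus 3 SD, set per screening campaign, cut at about 45% in these data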
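assay system = GST-tagged and Flag-tagged HCV core protein residues 1-106 | controls = unlabelled core106 and no-GST-core106 wells | incubation = compound-protein-antibody incubation 4 h at 22.5 °C | probe or stimulus = Eu donor and XL665 acceptor anti-tag antibodies | read-out = % inhibition based on acceptor/donor emission ratio | signal = TR-FRET 671 and 617 nm emission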
NS3 hel confirm – HCV NS3 helicase inhibition, confirmation assay. NS3 helicase DNA unwinding, Cy5 molecular beacon fluorescence. inhibition, % at 10.9 µM. shares compounds with NS3 helicase inh. 31% of 1,600 active;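 active = inhibition above the mean of all tested compounds plus 3 SD, cutoff set per campaign, cut at about 36% in these data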
FID counter trip – displaces DNA intercalator in HCV helicase counter-screen; shares compounds with NS3 helicase inh; DNA fluorescent intercalator displacement, fluorescence; inhibition, % at 7.9 µM; 4% of 1,600 active; in the data active = inhibition above about 37%;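 also: 0% = vehicle and 100% = reference compound; higher means more displacement of ethidium bromide from the DNA hairpin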
FID counter DR – counter-screen for HCV NS3 helicase inhibitors: DNA intercalator displacement dose response; shares compounds with NS3 helicase inh; fluorescent intercalator displacement from DNA, fluorescence; IC50, µM; 120 tested, under 10 active; AID 2172; call rule not given here
EBNA-1 inh conf – EBNA-1 (EBV) inhibition, confirmation; Recombinant EBNA-1 DBD, Cy5-DNA fluorescence polarization; 35% of 830 active; inhibition, % at 14.8 µM; shares compounds with EBNA-1 inhibitor; AID 2292;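 active = mean inhibition across replicates above a set limit taken from the earlier primary screen, cut at about 28% in these data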;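 also: plate controls were EBNA-1 protein with DMSO for no effect and wells lacking EBNA-1 for full effect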
ZTA counter trip – counter-screen for EBNA-1 inhibitors: Epstein-Barr virus ZTA inhibitors, triplicate. shares compounds with EBNA-1 inhibitor. Zta-ZRE DNA binding, Cy5 fluorescence polarization. inhibition, % at 11.1 µM. 830 tested, under 10 active. AID 2328;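 active = mean inhibition over triplicates above a set limit taken from the primary EBNA-1 screen, cut at about 37% in these data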;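 also: purified full length Zta protein with Cy5 labeled ZRE DNA probe; 0% = Zta with DMSO and 100% = wells lacking Zta protein; inhibitors lower polarization by freeing the labeled DNA probe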
PP1 confirm – confirmation of human PP1 phosphatase inhibitors | 52% of 1,900 active | purified PP1alpha, OMFP substrate fluorescence | inhibition, % at 6.7 µM | shares compounds with PP1 inh;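 active = mean PP1 inhibition above a set limit taken from the earlier primary screen, cut at about 15% in these data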
PP5 counter – PP5 phosphatase inhibition, counter-screen for PP1 inhibitors; inhibition, % at 6.7 µM; purified PP5c, OMFP fluorescence; 4% of 1,900 active; shares compounds with PP1 inh;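 active = mean PP5 inhibition over triplicate wells above about 9.5% taken from the earlier PP1 screen, limit read from the data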
Target sequence (P53041 whole entry, looked up): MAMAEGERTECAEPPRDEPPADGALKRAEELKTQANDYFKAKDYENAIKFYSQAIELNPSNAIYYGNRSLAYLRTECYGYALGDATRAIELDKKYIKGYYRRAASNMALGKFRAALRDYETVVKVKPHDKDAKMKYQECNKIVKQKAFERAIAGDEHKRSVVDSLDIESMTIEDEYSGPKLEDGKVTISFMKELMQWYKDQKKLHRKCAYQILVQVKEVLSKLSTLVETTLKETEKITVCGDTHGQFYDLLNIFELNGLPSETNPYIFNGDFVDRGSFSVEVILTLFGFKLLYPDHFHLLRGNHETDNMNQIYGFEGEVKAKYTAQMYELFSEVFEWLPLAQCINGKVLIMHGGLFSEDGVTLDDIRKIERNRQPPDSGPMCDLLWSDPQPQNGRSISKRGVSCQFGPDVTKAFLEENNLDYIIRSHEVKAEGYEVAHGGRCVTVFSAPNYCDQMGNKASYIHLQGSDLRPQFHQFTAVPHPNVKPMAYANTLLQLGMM
An asterisk follows results filed as active; i = inactive; x = not tested or not shown.

SMILES	NS3 helicase inh	ZTA DNA inh	PP1 inh	EBNA-1 inhibitor	HCV core dimer	NS3 hel confirm	FID counter trip	EBNA-1 inh conf	ZTA counter trip	PP1 confirm	PP5 counter	others
CC(C)(C)C(=O)/C(C#N)=C/c1cccs1	1	-8	0	2	-2	x	x	x	x	x	x
CCOC(=O)c1ccc2c(c1)C1C=CCC1C(C(=O)O)N2 (stereo not given)	39*	23	30*	19	88*	91*	-6	x	x	12	-2
CCCCC[C@H](O)/C=C/[C@@H]1[C@@H](C/C=C\CCCC(=O)OC)[C@@H](O)C[C@H]1O	-6	-1	46*	0	-2	x	x	x	x	43*	-2
O=C(NC1CCCC1)c1ccc2nc(-c3ccco3)c(-c3ccco3)nc2c1	37*	13	19*	14	24	115*	15	x	x	3	2	FID counter DR=>79
O=C(c1ccncc1)N1N=C(c2ccc(Cl)cc2)CC1c1ccccc1O (stereo not given)	-11	-4	-3	3	17	x	x	x	x	x	x
O=C(Cn1c(=O)c2cccn2c2ccccc21)Nc1cc(F)ccc1F	30	-5	0	4	2	x	x	x	x	x	x
Nc1c(C(=O)NC2CC2)sc2nc3c(c(-c4ccco4)c12)CC/C3=C/c1ccco1	69*	11	54*	46*	104*	99*	3	-2	15	21*	5	FID counter DR=i
COc1ccccc1OCC(=O)Nc1nnc(-c2ccco2)s1	5	x	x	x	x	x	x	x	x	x	x
O=c1cc2oc3cc(O)c(O)cc3c(-c3ccccc3[N+](=O)[O-])c-2cc1O	64*	-2	26*	3	-29	109*	31	x	x	14	2	FID counter DR=>79
Cc1cc(N2C(=O)C(O)=C(C(=O)c3ccc(C)o3)C2c2cccc(Oc3ccccc3)c2)no1 (stereo not given)	63*	-4	29*	-4	8	173*	-22	x	x	29*	0	FID counter DR=>79
Cc1ccccc1NC(=O)Cn1c(=O)n(Cc2ccccc2)c(=O)c2c(C)c(C)sc21	-7	2	-1	37*	12	x	x	26	-4	x	x
Cc1c(Cl)cccc1NS(=O)(=O)c1ccc2c(c1)C1C=CCC1C(c1ccc(C(=O)O)cc1)N2 (stereo not given)	39*	8	25*	1	18	55*	43*	x	x	18*	1
COc1ccccc1/C=C1\SC(=S)N(NS(=O)(=O)c2ccc(C)cc2)C1=O	41*	-2	14	31*	5	71*	-12	-1	12	x	x
CC1(c2ccc(Cl)cc2)NC(=O)N(CC(=O)Nc2ccc(F)cc2)C1=O (stereo not given)	-14	-3	0	-1	-2	x	x	x	x	x	x
O=C(O)c1ccc(S(=O)(=O)N(CCc2ccccc2)Cc2ccc(Cl)cc2)cc1	45*	-11	22*	3	7	32	11	x	x	11	-1
COc1ccc(CC(=O)Oc2ccc(C)cc2Br)cc1OC	-11	19	4	6	12	x	x	x	x	x	x
COc1cc([N+](=O)[O-])cc(/C=N/NC(=O)C(C)Nc2cccc3ccccc23)c1O (stereo not given)	37*	1	23*	4	-12	39*	16	x	x	33*	-2
COCCN(C(=O)CCC(=O)Nc1ccccn1)C(C(=O)NC(C)C)c1ccc(C)cc1 (stereo not given)	10	-9	5	-5	-4	x	x	x	x	x	x
Cc1nc(NC(=O)CSc2ccc(-c3nc4ccccc4[nH]3)cn2)sc1C	-1	5	2	26	9	x	x	x	x	x	x
CCOc1ccc2c(c1)C(NC(C)=O)C(=O)N2CCN1CCOCC1 (stereo not given)	-6	x	x	x	x	x	x	x	x	x	x
CCCCCc1cc(=O)oc2c(C(CCN(CC)CC)c3cc(OC)c(OC)c(OC)c3)c(OC)cc(OC)c12 (stereo not given)	x	9	4	2	-8	x	x	x	x	x	x
O=C(c1ccco1)[C@@H]1[C@@H]2C(=O)N(c3ccc(F)cc3)C(=O)[C@@H]2[C@H]2C=Cc3ccccc3N21	34	4	11	-9	24	x	x	x	x	x	x
COc1cccc2cc(C(=O)OCc3ccccc3)c(=O)oc12	0	1	2	5	1	x	x	x	x	x	x
C=CCn1c(SCC(=O)NC(=O)NCc2ccco2)nc2sc(C)c(C)c2c1=O	0	9	13	47*	11	x	x	32*	2	x	x
O=C(O)c1cccc(-n2cccc2/C=C\[N+](=O)[O-])c1	28	25	1	9	-2	x	x	x	x	x	x
SMILES	NS3 helicase inh	ZTA DNA inh	PP1 inh	EBNA-1 inhibitor	HCV core dimer	NS3 hel confirm	FID counter trip	EBNA-1 inh conf	ZTA counter trip	PP1 confirm	PP5 counter	others
CCOc1cc(/C=N/NC(=O)C(=O)N/N=C/c2ccc(O)c(OCC)c2)ccc1O	0	8	-1	28*	-13	x	x	23	-6	x	x
COc1cccc(=O)c2c(C)n(CC(=O)c3ccccc3)c(C)c12	58*	5	23*	3	67*	-14	-16	x	x	0	-4
CCOCc1c(C(=O)Nc2ccc(OC)nc2)oc2ccccc12	6	0	2	1	3	x	x	x	x	x	x
NS(=O)(=O)c1ccc(-c2ccc(/C=N/Nc3ccc(C(=O)O)cc3)o2)cc1	25	-3	10	-2	-22	x	x	x	x	x	x
CN(NS(=O)(=O)c1ccc(Cl)cc1)c1nc(C(F)(F)F)nc2ccccc12	-16	10	5	8	-2	x	x	x	x	x	x
Cc1onc(-c2ccccc2)c1C(=O)N/N=C/c1cccc(O)c1	13	6	-2	6	-7	x	x	x	x	x	x
Cc1cc(C)nc(OC(C(=O)O)C(OCCc2ccccc2)(c2ccccc2)c2ccccc2)n1 (stereo not given)	37*	2	-1	28*	25	107*	8	2	6	x	x
O=C(c1ccccc1)N1CCN(C(=O)c2nn3c(C(F)(F)F)cc(-c4ccco4)nc3c2Br)CC1	47*	11	19*	-5	68*	-23	-43	x	x	-3	-3
CCN(CCO)c1nc(SC)nc2c1sc1nc(-c3ccco3)c3c(c12)CCC3	36*	11	19*	11	80*	81*	27	x	x	28*	0
Cc1ccc(-c2cc(-c3ccco3)c3c(N)c(C(=O)NN)oc3n2)cc1	42*	-13	18*	1	15	4	5	x	x	13	6
COc1c(N2CCN(C(=S)NCc3ccccc3)C(C)C2)c(F)cc2c(=O)c(C(=O)O)cn(C3CC3)c12 (stereo not given)	40*	3	43*	5	19	42*	-21	x	x	33*	-4	FID counter DR=>79

Source: PubChem
